The source made the active and inactive calls. The rule behind the calls is not given here.
Key:
Rattus norvegicus [1] = experiment: Postcoital antifertility activity in rat assessed as viable/resorbing fetuses at 1 ug, po qd for 11 days; format: functional, organism-based
In short: (§1)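 Female rats, 4–5 per group, given 11 daily oral or subcutaneous doses starting at the first evidence of breeding. They were killed on day 12 and checked for viable or resorbing fetuses. Results are given as animals pregnant out of animals treated.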

Rattus norvegicus [2] = experiment: Postcoital antifertility activity in rat assessed as viable/resorbing fetuses at 1 ug, sc qd for 11 days; format: functional, organism-based; in short: as §1
Mus musculus [3] = experiment: Antiestrogenic activity in immature Cox mouse assessed as reduction of uterine wet weight at 300 ug, sc qd for 3 days in presence of 0.3 ug of estrone; format: functional
In short: (§2)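 Immature mice, ten per group, given the agent daily for 3 days by subcutaneous injection or by mouth. The agent went with estrone given subcutaneously (0.3 µg total dose in the table). Subcutaneous doses were in 0.1 mL corn oil, and doses are stated as total dose. Uterine wet weight was taken on day 4 and compared with estrone alone. Reported as mean difference in mg (SE) and % inhibition.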

Mus musculus [4] = experiment: Antiestrogenic activity in immature Cox mouse assessed as reduction of uterine wet weight at 100 ug, sc qd for 3 days in presence of 0.3 ug of estrone; format: functional; in short: as §2
Mus musculus [5] = experiment: Antiestrogenic activity in immature Cox mouse assessed as reduction of uterine wet weight at 30 ug, sc qd for 3 days in presence of 0.3 ug of estrone; format: functional; in short: as §2
Mus musculus [6] = experiment: Antiestrogenic activity in immature Cox mouse assessed as reduction of uterine wet weight at 10 ug, sc qd for 3 days in presence of 0.3 ug of estrone; format: functional; in short: as §2
Mus musculus [7] = experiment: Antiestrogenic activity in immature Cox mouse assessed as reduction of uterine wet weight at 3 ug, sc qd for 3 days in presence of 0.3 ug of estrone; format: functional; in short: as §2
Mus musculus [8] = experiment: Antiestrogenic activity in immature Cox mouse assessed as reduction of uterine wet weight at 1 ug, sc qd for 3 days in presence of 0.3 ug of estrone; format: functional; in short: as §2
Mus musculus [9] = experiment: Antiestrogenic activity in immature Cox mouse assessed as reduction of uterine wet weight at 300 ug, po qd for 3 days in presence of 0.3 ug of estrone; format: functional; in short: as §2
Mus musculus [10] = experiment: Antiestrogenic activity in immature Cox mouse assessed as reduction of uterine wet weight at 100 ug, po qd for 3 days in presence of 0.3 ug of estrone; format: functional; in short: as §2
Mus musculus [11] = experiment: Antiestrogenic activity in immature Cox mouse assessed as reduction of uterine wet weight at 30 ug, po qd for 3 days in presence of 0.3 ug of estrone; format: functional; in short: as §2
Mus musculus [12] = experiment: Antiestrogenic activity in immature Cox mouse assessed as reduction of uterine wet weight at 300 ug, sc qd for 3 days; format: functional
Mus musculus [13] = experiment: Antiestrogenic activity in immature Cox mouse assessed as reduction of uterine wet weight at 100 ug, sc qd for 3 days; format: functional
Mus musculus [14] = experiment: Antiestrogenic activity in immature Cox mouse assessed as reduction of uterine wet weight at 30 ug, sc qd for 3 days; format: functional
Mus musculus [15] = experiment: Antiestrogenic activity in immature Cox mouse assessed as reduction of uterine wet weight at 10 ug, sc qd for 3 days; format: functional
Mus musculus [16] = experiment: Antiestrogenic activity in immature Cox mouse assessed as reduction of uterine wet weight at 3 ug, sc qd for 3 days; format: functional
Mus musculus [17] = experiment: Antiestrogenic activity in immature Cox mouse assessed as reduction of uterine wet weight at 1 ug, sc qd for 3 days; format: functional
Rattus norvegicus [18] = experiment: Antiuterotropic activity in ovariectomized rat assessed as reduction of uterine weight at 3 ug, po qd for 7 days in presence of 17beta-estradiol (reference value: 268.7 +/- 10.3 mg); format: functional
Rattus norvegicus [19] = experiment: Antiuterotropic activity in ovariectomized rat assessed as reduction of uterine weight at 5 ug, po qd for 7 days in presence of 17beta-estradiol (reference value: 268.7 +/- 10.3 mg); format: functional
Rattus norvegicus [20] = experiment: Antiuterotropic activity in ovariectomized rat assessed as reduction of uterine weight at 10 ug, po qd for 7 days in presence of 17beta-estradiol (reference value: 268.7 +/- 10.3 mg); format: functional
Rattus norvegicus [21] = experiment: Uterotropic activity in ovariectomized rat assessed as increase of uterine weight at 1 ug, sc qd for 7 days; format: functional, Uterus; details: in the assay text read “1 mg” for “1 ug”
In short: (§3)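 Ovariectomized adult rats, five per group, treated daily for 7 days, orally or subcutaneously, with the agent in 0.1 mL corn oil. The value is the mean uterine weight in mg of the treated group minus that of the control group (eight animals). Significance was tested by Student's t test (p < 0.05).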

Rattus norvegicus [22] = experiment: Uterotropic activity in ovariectomized rat assessed as increase of uterine weight at 0.1 ug, po qd for 7 days; format: functional, Uterus; details: in the assay text read “0.1 mg” for “0.1 ug”; in short: as §3
Rattus norvegicus [23] = experiment: Uterotropic activity in ovariectomized rat assessed as increase of uterine weight at 0.5 ug, po qd for 7 days; format: functional, Uterus; details: in the assay text read “0.5 mg” for “0.5 ug”; in short: as §3
Rattus norvegicus [24] = experiment: Uterotropic activity in ovariectomized rat assessed as increase of uterine weight at 1 ug, po qd for 7 days; format: functional, Uterus; details: in the assay text read “1 mg” for “1 ug”; in short: as §3
Rattus norvegicus [25] = experiment: Postcoital antifertility activity in rat assessed as viable/resorbing fetuses at 5 ug, po qd for 11 days; format: functional, organism-based; in short: as §1
Rattus norvegicus [26] = experiment: Postcoital antifertility activity in rat assessed as viable/resorbing fetuses at 5 ug, sc qd for 11 days; format: functional, organism-based; in short: as §1
Rattus norvegicus [27] = experiment: Postcoital antifertility activity in rat assessed as viable/resorbing fetuses at 0.5 ug, po qd for 11 days; format: functional, organism-based; in short: as §1
Rattus norvegicus [28] = experiment: Postcoital antifertility activity in rat assessed as viable/resorbing fetuses at 0.5 ug, sc qd for 11 days; format: functional, organism-based; in short: as §1

With `COc1ccc(C(=O)C2=C(c3ccc(OC)cc3)CCc3ccccc32)cc1` the Activity (Rattus norvegicus [1]) was “inactive” and the Activity (Rattus norvegicus [2]; in the assay text read “at 1 mg” for “at 1 ug”) was “inactive”.

`COc1ccc(C(=O)C2C(c3ccc(OC)cc3)=CCc3ccccc32)cc1` (configuration not stated) was tested, and the Activity (Rattus norvegicus [1]) was “inactive” and the Activity (Rattus norvegicus [2]) was “inactive”.

`COc1ccc(C2=C(C(=O)c3ccc(OCCN4CCCC4)cc3)c3ccccc3CC2)cc1.CS(=O)(=O)O` [TRIOXIFENE MESYLATE] was tested, and the “inhibition (INH)” value (Mus musculus [3]) was 44.1%, the “inhibition (INH)” value (Mus musculus [4]) was 53.5% and the “inhibition (INH)” value (Mus musculus [5]) was 25.9%. For the same compound, the “inhibition (INH)” value (Mus musculus [6]) was 22.8%, the “inhibition (INH)” value (Mus musculus [7]) was 12.7% and the “inhibition (INH)” value (Mus musculus [8]) was 0%. For the same compound, the “inhibition (INH)” value (Mus musculus [9]) was 52.3%, the “inhibition (INH)” value (Mus musculus [10]) was 49.2% and the “inhibition (INH)” value (Mus musculus [11]) was 31.1%. The Activity (Mus musculus [12]) was 19.1 mg, the Activity (Mus musculus [13]) was 24.2 mg and the Activity (Mus musculus [14]) was 21.2 mg. The Activity (Mus musculus [15]) was 34 mg, the Activity (Mus musculus [16]) was 28.8 mg and the Activity (Mus musculus [17]) was 8.6 mg. It also gave an Activity (Rattus norvegicus [18]) of 231.7 mg, an Activity (Rattus norvegicus [19]) of 222.3 mg and an Activity (Rattus norvegicus [20]) of 200.9 mg. The Activity (Rattus norvegicus [21]) was 66.8 mg, the Activity (Rattus norvegicus [22]) was 35 mg and the Activity (Rattus norvegicus [23]) was 54.9 mg. The Activity (Rattus norvegicus [24]) was 58.7 mg, the Activity (Rattus norvegicus [25]) was “Active” and the Activity (Rattus norvegicus [26]) was “Active”. For the same compound, the Activity (Rattus norvegicus [1]) was “Active”, the Activity (Rattus norvegicus [2]) was “Active” and the Activity (Rattus norvegicus [27]) was “inactive”. For the same compound, the Activity (Rattus norvegicus [28]) was “inactive”.
